We go through 13 compounds from ChEMBL document CHEMBL1177840, “Trifluoromethyl-promoted homocamptothecins: synthesis and biological activity” (Eur J Med Chem, 2010).

SMILES strings stand for the structures. Activity calls are given as the source filed them. The calls are words filed in the database; no cut-off is given here. Where only a bound is given, the exact number is not on record here.

One data set has as its system A549. The data set is described as follows: Cytotoxicity against human A549 cells after 3 days by MTT assay. As to conditions: A549, 3 days. On the technique in general: Tetrazolium assays rely on reduction of a dye to a coloured formazan, in cell work by metabolically active cells.
For a further data set, the system named is LoVo. The data set can be described thus: Cytotoxicity against human LoVo cells after 3 days by MTT assay.
Another data set concerns MDA-MB-435. The data set is described as follows: Cytotoxicity against human MDA-MB-435 cells after 3 days by MTT assay. As to conditions: MDA-MB-435, 3 days.
Data set [1] concerns Lewis lung carcinoma cell line. The data set is described as follows: Antitumor activity against mouse LLC transplanted in C57BL/6 mouse assessed as tumor growth inhibition at 0.5 mg/kg, ip qd for 5 days. Format: functional. As to conditions: 120 h, route intraperitoneal. The procedure, abridged: (§1)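 Male C57BL/6 mice (18–20 g) received Lewis lung carcinoma cells subcutaneously in the right axilla. Starting 3 days after implantation, they were dosed i.p. once daily for 5 consecutive days; controls received normal saline. Tumors were excised and weighed on day 14 post-implantation. Growth inhibition was calculated from the average tumor weight of the test group versus the control group.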

In data set [2] the test system is Lewis lung carcinoma cell line. The data set can be described thus: Antitumor activity against mouse LLC transplanted in C57BL/6 mouse assessed as tumor weight at 0.5 mg/kg, ip qd for 5 days (RVb = 1.8 +/- 0.47 g). Particulars: route intraperitoneal. Format: functional. An outline of the steps: as §1
Data set [3] relates to Mus musculus. The data set can be described thus: Toxicity in C57BL/6 mouse assessed as body weight at 0.5 mg/kg, ip qd for 5 days ( RVb = 19.06 +/- 1.35 g). Format: organism-based. Particulars: in vivo, 120 h. More on the design: dose 0.5 mg/kg, route intraperitoneal.
For data set [4], the system named is Mus musculus. The data set can be described thus: Toxicity in C57BL/6 mouse at 0.5 mg/kg, ip qd for 5 days. Format: organism-based. More on the design: dose 0.5 mg/kg, route intraperitoneal. As to conditions: in vivo, 120 h.
For data set [5], the target named is T1, Topoisomerase I (Bos taurus) (UniProt Q2HPH0).
T1 sequence (whole entry): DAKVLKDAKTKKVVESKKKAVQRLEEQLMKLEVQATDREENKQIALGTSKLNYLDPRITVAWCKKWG
The data set is described as follows: Inhibition of calf thymus topoisomerase 1-mediated relaxation of supercoiled pBR322 by agarose gel electrophoresis. The procedure, abridged: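 Reactions incubated 15 min at 37 °C, then stopped with SDS (0.5% final). After loading buffer was added, products were separated on 0.8% agarose in TAE buffer for 40 min at 120 V. Gels were stained with ethidium bromide at room temperature and photographed under UV transillumination.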

As for `CCC1(O)CC(=O)OCc2c1cc1n(c2=O)Cc2c-1nc1ccc(O)cc1c2C(F)(F)F` (racemic), the IC50 came out at 16.2 µM in the data set with A549, 4.01 µM with LoVo and 11.2 µM in the data set with MDA-MB-435.

On to `CCC1(O)CC(=O)OCc2c1cc1n(c2=O)Cc2c-1nc1ccc(C(F)(F)F)cc1c2C` (centres undefined), for which the IC50 in the data set on A549, with LoVo and in the data set with MDA-MB-435 was over 225 µM throughout.

`CCC1(O)CC(=O)OCc2c1cc1n(c2=O)Cc2c-1nc1ccc(OC)cc1c2C(F)(F)F` (racemic): the results for the IC50 in the data set on A549, with LoVo and in the data set with MDA-MB-435 were 0.832 µM, 14.6 µM and 21.4 µM, respectively.

Turning to `CC[C@@]1(O)C(=O)OCc2c1cc1n(c2=O)Cc2cc3c(CN(C)C)c(O)ccc3nc2-1` [TOPOTECAN], the inhibition in vivo at 0.5 mg/kg in data set [1] amounted to 47.5%. Moreover, the results for the Activity (in data set [2]; in the data set on Mus musculus [3]; in the data set on Mus musculus [4]) were 0.94 g, 19.24 g and “Non-toxic”, respectively.

Take `CCC1(O)CC(=O)OCc2c1cc1n(c2=O)Cc2c-1nc1ccc(Br)cc1c2C(F)(F)F` (racemic): the figures for the IC50 in the data set with A549, with LoVo and in the data set on MDA-MB-435 were 27.9 µM, 13.3 µM and 11 µM, respectively.

Consider `CCC1(O)CC(=O)OCc2c1cc1n(c2=O)Cc2c-1nc1ccc(OC)cc1c2C` (centres undefined), for which the IC50 with A549 stood at 3.52 µM; in the data set with LoVo, 1.32 µM; with MDA-MB-435, 2.61 µM.

Turning to `CCC1(O)CC(=O)OCc2c1cc1n(c2=O)Cc2c-1nc1ccc(C(F)(F)F)cc1c2C(F)(F)F` (racemic), the IC50 worked out at 20.3 µM with A549, 22.9 µM in the data set on LoVo and 5.32 µM in the data set on MDA-MB-435.

Take `CCC1(O)CC(=O)OCc2c1cc1n(c2=O)Cc2c-1nc1ccc(O)cc1c2C` (centres undefined): the IC50 in the data set on A549 amounted to 9.89 µM; in the data set on LoVo, 7.09 µM; in the data set with MDA-MB-435, 3.39 µM.

With `CCC1(O)CC(=O)OCc2c1cc1n(c2=O)Cc2c-1nc1cccc(OC)c1c2C(F)(F)F` (racemic), the IC50 was 5.13 µM in the data set with A549, 3.43 µM in the data set with LoVo and 2.87 µM in the data set with MDA-MB-435.

Turning to `CCC1(O)CC(=O)OCc2c1cc1n(c2=O)Cc2c-1nc1cccc(OC)c1c2C` (centres undefined), the inhibition in vivo at 0.5 mg/kg in data set [1] turned out to be 23.2%. Also, the Activity was 1.38 g in data set [2], 19.77 g with Mus musculus [3] and “Non-toxic” in the data set with Mus musculus [4]. Moreover, the half-inhibitory concentration (IC50) with A549 came out at 10.9 µM; in the data set with LoVo, 5.47 µM; in the data set on MDA-MB-435 it was 7.73 µM.

On to `CCC1(O)CC(=O)OCc2c1cc1n(c2=O)Cc2c-1nc1ccccc1c2C(F)(F)F` (racemic), for which the inhibition entry in data set [5] is “Active”. The inhibition in vivo at 0.5 mg/kg in data set [1] came out at 45.6%. Besides, the figures for the Activity (in data set [2]; with Mus musculus [3]; in the data set with Mus musculus [4]) were 0.98 g, 19.16 g and “Non-toxic”, respectively. For the same compound, the values for the IC50 in the data set with A549, in the data set on LoVo and with MDA-MB-435 were 0.313 µM, 1.29 µM and 2.33 µM, respectively.

Take `CCC1(O)CC(=O)OCc2c1cc1n(c2=O)Cc2c-1nc1ccccc1c2C` (centres undefined): the inhibition result in data set [5] is “Active”. In addition, the inhibition in vivo at 0.5 mg/kg in data set [1] was 41.2%. For the same compound, the Activity in data set [2] is recorded as 1.06 g; in the data set on Mus musculus [3], 18.8 g; in the data set on Mus musculus [4], “Non-toxic”. Moreover, the IC50 in the data set on A549 turned out to be 0.468 µM; with LoVo it was 1.16 µM; in the data set with MDA-MB-435 it was 3.88 µM.

Consider `CCC1(O)CC(=O)OCc2c1cc1n(c2=O)Cc2c-1nc1ccc(Br)cc1c2C` (centres undefined), for which the IC50 in the data set on A549 was 29.1 µM; in the data set with LoVo, 2.31 µM; in the data set with MDA-MB-435, 30.9 µM.

In general, IC50 refers to the concentration needed to halve the response being measured. Low readings indicate inhibition by little substance, high ones a need for much substance. For orientation: inhibition in vivo means the share of the control response that was lost under treatment.
